Screening results (PubChem BioAssay)
This excerpt belongs to a sample that is enriched for hits.
GSH fluor = GSH bead compound fluorescence profile | GSH beads flow cytometry, compound fluorescence 488/530 nm; hits give high values | fluorescence (KMESF) at 10 µM | actives 0.25% (n = 190,000); in the data active = fluorescence above about 89;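 also: glutathione beads carrying GST-tagged Bcl family fusion proteins plus one bare bead set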
PKD1 inh = PKD1 (human) kinase inhibition | PKD1 kinase fluorescence polarization assay | actives 0.056% (n = 200,000) | inhibition, % (no concentration beside the values) | AID 797
Target sequence (Q15139 whole entry, looked up): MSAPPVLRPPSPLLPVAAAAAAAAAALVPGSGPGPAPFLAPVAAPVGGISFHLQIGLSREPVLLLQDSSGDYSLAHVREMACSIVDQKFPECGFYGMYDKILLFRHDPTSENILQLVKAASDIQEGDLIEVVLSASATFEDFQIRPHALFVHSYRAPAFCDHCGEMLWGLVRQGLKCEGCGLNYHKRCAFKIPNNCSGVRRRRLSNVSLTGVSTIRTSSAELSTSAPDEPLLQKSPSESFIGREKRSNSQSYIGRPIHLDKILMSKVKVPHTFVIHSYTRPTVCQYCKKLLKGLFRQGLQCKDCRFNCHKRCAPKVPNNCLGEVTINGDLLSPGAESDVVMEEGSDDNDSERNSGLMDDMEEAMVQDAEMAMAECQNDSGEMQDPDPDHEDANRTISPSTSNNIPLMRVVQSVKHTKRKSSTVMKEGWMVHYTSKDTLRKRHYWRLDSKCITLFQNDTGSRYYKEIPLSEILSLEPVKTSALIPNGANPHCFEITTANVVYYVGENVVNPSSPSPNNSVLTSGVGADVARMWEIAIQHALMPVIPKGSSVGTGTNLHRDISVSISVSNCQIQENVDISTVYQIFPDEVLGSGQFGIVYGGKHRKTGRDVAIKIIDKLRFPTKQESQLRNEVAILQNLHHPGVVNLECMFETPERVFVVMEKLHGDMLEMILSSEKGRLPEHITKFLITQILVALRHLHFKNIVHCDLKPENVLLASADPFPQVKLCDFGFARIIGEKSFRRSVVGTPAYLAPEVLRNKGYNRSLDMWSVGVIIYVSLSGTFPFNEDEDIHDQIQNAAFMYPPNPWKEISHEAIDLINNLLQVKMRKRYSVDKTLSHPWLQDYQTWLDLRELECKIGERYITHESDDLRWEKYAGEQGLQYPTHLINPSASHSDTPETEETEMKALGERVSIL
ABCB1 inh = inhibitors of human ABCB1 transporter, ABCG2 counter-screen. P08183. CCRF-Adr cells, JC-1 efflux, flow cytometry. inhibition, % at 6.6 µM. actives 0.067% (n = 190,000). AID 1326; in the data active = inhibition above about 40%;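 also: higher value means more JC-1 retained so stronger ABCB1 efflux block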
Avidin fluor = compound fluoresces at 488/530 nm on avidin beads; fluorescence (KMESF) at 10 µM; compound fluorescence 488/530 nm, flow cytometry; hits give high values; actives 0.38% (n = 220,000); in the data active = fluorescence above about 47
ABCG2 inh = blocks JC-1 efflux by human ABCG2 transporter; IgMXP3 cells, flow cytometry; Q9UNQ0; actives 0.1% (n = 190,000); inhibition, % at 6.6 µM; AID 1325;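 active = inhibition above 80%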
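Assay system – ABCG2 IgMXP3 and barcoded ABCB1 CCRF-Adr cell mix · Input – 3 million cells/mL in well · Reagent – JC-1 fluorescent substrate · Compound – single test compound dose, 6.6 µM final · Timing – 10 min exposure at 25 °C with rotation, no wash · Detection – flow cytometry of retained JC-1 fluorescence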
L major viab = Leishmania major promastigote growth inhibition | Leishmania major promastigotes, resazurin fluorescence viability | inhibition, % at 10 µM | actives 9% (n = 200,000) | AID 1063;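 also: promastigotes grown with compound for 44 hours at 28 °C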
Each line names hits and unclear results; the compound was inactive in the other large screens. Rule as the data show it, unless noted: active = inhibition above about 50%; inactive = the rest.

O=C(/C=C/c1cccs1)N1CCCCC1	none
CC[n+]1c(/C=C(\C)SC)sc2ccccc21	L major viab 65.0
OCCC1CN(Cc2ccc3c(c2)CCO3)CCN1C1CCCC1 (configuration not stated)	none
CC[n+]1c(/C=C(/C)SC)sc2ccccc21	L major viab 82.5
O=C(CCCn1c(=O)c2ccccc2n(Cc2ccccc2)c1=O)NCc1ccco1	Avidin fluor 60
COc1ccc(CNCC(O)COCc2cccs2)cc1 (configuration not stated)	L major viab 88
O=C(c1cc(-c2ccccc2)on1)N1CCN(C(=O)c2ccco2)CC1	none
CN1CCc2c(sc3nc(NN)n(Cc4ccccc4)c(=O)c23)C1	none (no result: GSH fluor, PKD1 inh, ABCB1 inh, ABCG2 inh, L major viab)
Cc1nc([N+](=O)[O-])c(SCC(N)=O)n1Cc1ccccc1	none
Cc1ccc(S(=O)(=O)N(C)C)cc1NC(=S)N1CCc2ccccc21	none
CCn1nnnc1-c1ccc(OC)c(S(=O)(=O)NCc2ccccc2)c1	none
Cc1csc(C2=C(O)CN(CCc3ccccc3)C2=N)n1	L major viab 99
COc1ccccc1NC(=O)C1=C(C)Nc2nnnn2C1c1ccccn1 (configuration not stated)	L major viab 85
Cc1cccc(OCc2nnc(SCC(=O)Nc3ccc(C)c(Cl)c3)o2)c1	none
Cc1c2cc(O)c(=O)cc-2oc2cc(O)c(O)cc12	ABCB1 inh 47 (no result: GSH fluor)
C[C@@]12CC(=O)NC1N(C(=O)c1ccccc1)C(c1ccccc1OC(=O)c1ccccc1)C2 (some centres not stated)	GSH fluor 250
O=C(Nc1ccc(-c2nc3cccnc3s2)cc1)C1CCCO1 (configuration not stated)	none
Cc1[nH]c2ccc(CNS(=O)(=O)c3ccc(S(=O)(=O)N4CCOCC4)cc3)cc2c1C	none
CCC(=O)Nc1cccc(-n2nnnc2SCC(=O)N2CCCCC2)c1	none
COc1ccc(N2CCc3c(C)nc4c(OC)cc(OC)cc4c32)c(OC)c1	L major viab 100.7
O=[N+]([O-])c1ccc2cn(-c3ccccc3)nc2c1	none
CN(CC(=O)N1CCN(Cc2ccccc2)CC1)S(=O)(=O)c1cccc2nsnc12	none
CCOC(=O)c1c(C)n(C)c2ccc(OC)c(NC(=O)CCN3CCSCC3)c12	none
CCN(C(=S)NC(=O)c1ccccc1Br)C1CCCCC1	none
CC(=O)N1C(=O)/C(=C2\SC(=S)N(NS(=O)(=O)c3ccc(C)cc3)C2=O)c2ccccc21	none
CCN(CC)c1ccc2c(C)c(CN3CCOCC3)c(=O)oc2c1	L major viab 100
OCCNCCOCCOc1ccccc1-c1ccccc1	L major viab 62
CCOC(=O)N/N=C(\C)c1ccc(OC(F)F)cc1OC(F)F	none
CN1CCN(c2ccc(Cl)cc2NC(=O)c2ccc(S(=O)(=O)N(C)C)cc2)CC1	L major viab 100
CCOC(=O)c1c(C)[nH]c(C(=O)N2CCCC(C(=O)c3ccccc3OC)C2)c1C (configuration not stated)	none (no result: GSH fluor, PKD1 inh, ABCB1 inh, ABCG2 inh, L major viab)
COc1ccc(N2C(=O)CSC23C(=O)N2c4c(cccc43)C(C)=CC2(C)C)cc1 (configuration not stated)	L major viab 99.6
Cc1cccc(N/N=C/c2ccccc2O)c1	none
CCC(C)(C(=O)NC1CCCC1)N(Cc1cccs1)C(=O)c1ccccn1 (configuration not stated)	none
O=C(NCCCN1CCc2ccccc2C1)Nc1ccc(Br)cc1	L major viab 95.0
CCN1/C(=C/C=C/C=C/c2sc3ccccc3[n+]2CC)Sc2ccccc21	L major viab 100.4 (no result: Avidin fluor)
CCOc1ccc(C(=O)NC(=S)Nc2ccccc2N2CCC(C)CC2)cc1[N+](=O)[O-]	none
COc1ccc(CCNC(=O)CC(c2ccccc2)c2cccc(C)c2O)cc1OC (configuration not stated)	none
CC(C)c1csc(CN2CCC(N3CCC(C(=O)N4CCOCC4)CC3)CC2)n1	none
C/C(=N\NC(=O)Cn1c(-c2ccccn2)nc2ccccc21)c1ccccc1	L major viab 68
COc1ccc(N2CCN(C(CNC(=O)C(=O)NCc3cccnc3)c3ccco3)CC2)cc1 (configuration not stated)	none
CCN1CCN(c2cc(C)c3cc(NC(=S)NCc4cccs4)ccc3n2)CC1	L major viab 99.1
COc1cc(C(=O)O/N=C2/C=CC(=O)C(C)=C2C)cc(OC)c1OC	L major viab 100.1
Cc1cc(C(=O)CSc2n[nH]c(N)n2)c(C)n1-c1ccc2c(c1)OCO2	L major viab 60
CC(C)(C)NC(=O)COc1ccc(CNCCc2ccccc2)cc1	L major viab 86.7
CCCCN(C)C(=O)C1CCN(Cc2ccc(OCc3ccccc3)cc2)CC1	L major viab 61.3
C=CCn1cc(/C=N\NC(=O)c2cc3c(ccc4ccccc43)o2)c2ccccc21	L major viab 100
CC(=O)Nc1cc[n+](C(C)C(=O)c2ccc(Cl)cc2)cc1 (configuration not stated)	none
O=C(Cc1ccccc1)Nc1ccc(C(=O)NCC2COc3ccccc3O2)cc1 (configuration not stated)	none
COc1ccc(OC)c(S(=O)(=O)N2CCCc3ccccc32)c1	L major viab 100
CCOc1ccc(-n2c(SCC(=O)Nc3cc(OC)c([N+](=O)[O-])cc3C)nc3ccccc32)cc1	L major viab 98
CC(C)C(c1nnnn1C1CCCCC1)N1CCc2ccccc2C1 (configuration not stated)	L major viab 67
C=CCOCCN(C)C1=NS(=O)(=O)c2cc([N+](=O)[O-])ccc21	L major viab 100.0
CCCCC(=O)Nc1sc2c(c1C(=O)OCC)CCC(C=O)=C2Cl	L major viab 99.1
CCN(CCO)C1CC(=O)N(c2ccccc2C)C1=O (configuration not stated)	L major viab 60
Cn1c(Cc2ccccc2)nnc1SCC(=O)N1CCN(c2ccccc2)CC1	none
COc1ccccc1OCCCCCCN1CCOCC1	L major viab 89
CCOc1c(Cl)cc(CNCC(C)C)cc1OC	L major viab 80.3
O=C(Cn1c(=O)n(Cc2ccco2)c(=O)c2c3c(sc21)CCCCC3)Nc1ccccc1	none
O=C(NCc1cccnc1)/C(=C/c1ccc(-c2cccc(C(F)(F)F)c2)o1)NC(=O)c1ccccc1	L major viab 84
Cc1cccc2sc(NNC(=O)c3cc(-c4cccs4)nc4ccccc34)nc12	none
O=C(Nc1nc2c(F)cc(F)cc2s1)c1ccccn1	L major viab 97.6
O=C(c1nc2ncccn2n1)N1CCN(c2ccccc2)CC1	L major viab 89.8
CC(=O)N1N=C2/C(=C/c3ccccc3)CCCC2C1c1ccccc1 (configuration not stated)	L major viab 97
O=C(CSc1nc(CCC2CCCC2)nc2ccccc12)NCc1ccc2c(c1)OCO2	none
